Results on 6 molecules are retold here after publication PMC5607115 (ACS chemical neuroscience, 2017).

In general, logP refers to the decadic logarithm of the partition coefficient of the neutral form, usually between octanol and water. By amount remaining is commonly meant the share of the starting amount still present when the sample was taken. A lower amount remaining goes with a greater loss. For orientation: IC50 means the point on the concentration scale where inhibition reaches its midpoint. Lower therefore signals higher potency.

Where two headings read alike, the source gives them in different places.

One data set can be described thus: LogP, shake flask method. Conditions: n-octanol/water. The data set is classed as physicochemical. An outline of the steps: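 Test compound (50 µL of 20 µM DMSO stock) was mixed with mutually pre-saturated n-octanol and water (475 µL each), vortexed 1 min and shaken overnight at 37 °C. Each phase was quantified by LC-MS/MS, and LogP was taken as log of the octanol/water amount ratio. Run in triplicate.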

The next data set deals with human mGlu3 (Homo sapiens, UniProt Q14832). Description: thallium flux GIRK functional assay, human mGlu3. The data set is classed as cell-based. Conditions: for selectivity for mGlu2 over mGlu3: thallium flux GIRK assays. An outline of the steps: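 HEK cells stably co-expressing GIRK and human mGlu3 (puromycin-selected polyclonal line) were plated overnight and loaded with FluoZin2-AM (330 nM final) for 1 h at RT. Compound (0.3% DMSO final) was preincubated ~1 h at RT, then thallium buffer with a full glutamate concentration-response was added. The 5–15 s fluorescence slope, normalised to vehicle and maximal agonist, was fitted to a four-parameter logistic equation.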
human mGlu3, sequence (Q14832 23-879): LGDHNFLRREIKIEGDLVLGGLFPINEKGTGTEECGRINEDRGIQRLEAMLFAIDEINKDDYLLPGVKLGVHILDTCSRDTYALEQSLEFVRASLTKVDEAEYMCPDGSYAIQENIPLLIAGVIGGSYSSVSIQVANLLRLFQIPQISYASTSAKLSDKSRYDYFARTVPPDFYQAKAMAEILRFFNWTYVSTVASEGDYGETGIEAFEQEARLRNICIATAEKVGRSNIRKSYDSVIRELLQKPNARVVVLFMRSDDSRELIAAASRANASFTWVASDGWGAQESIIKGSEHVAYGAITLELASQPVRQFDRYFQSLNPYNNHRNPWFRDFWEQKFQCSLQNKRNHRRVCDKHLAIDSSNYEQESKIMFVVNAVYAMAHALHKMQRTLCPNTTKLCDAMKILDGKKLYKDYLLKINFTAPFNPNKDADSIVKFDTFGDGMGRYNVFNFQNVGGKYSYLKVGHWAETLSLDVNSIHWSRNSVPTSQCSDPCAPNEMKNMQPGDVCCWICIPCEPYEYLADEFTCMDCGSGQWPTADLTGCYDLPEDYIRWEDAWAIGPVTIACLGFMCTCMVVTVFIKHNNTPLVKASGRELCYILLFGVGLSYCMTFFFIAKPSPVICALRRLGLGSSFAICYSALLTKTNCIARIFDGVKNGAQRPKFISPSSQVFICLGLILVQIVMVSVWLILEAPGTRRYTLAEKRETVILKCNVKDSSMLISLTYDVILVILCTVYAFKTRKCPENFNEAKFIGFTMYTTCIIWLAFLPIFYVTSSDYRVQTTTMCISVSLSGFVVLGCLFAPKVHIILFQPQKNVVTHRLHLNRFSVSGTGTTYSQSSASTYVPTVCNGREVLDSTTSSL

Data set [1] is described as follows: liver microsomal stability. The data set is classed as in vitro ADME. Conditions: Sprague-Dawley, rat, liver microsomes. The method, boiled down: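 Sprague-Dawley rat liver microsomes in PBS with compound (0.5 µL of 2 mM DMSO stock) were preincubated 5 min at 37 °C. NADPH (10 mM stock) was added, then 60 min at 37 °C. Quenched with ice-cold CH3CN, centrifuged, quantified by LC-MS/MS as % peak area 60 vs 0 min. At least triplicate; verapamil positive control.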

Another data set concerns the target human mGlu2 (Homo sapiens, UniProt Q14416). In words: thallium flux GIRK functional assay, human mGlu2. The data set is classed as cell-based.
Data set [2] can be described thus: pH stability in buffer solutions. The data set is classed as physicochemical. Conditions: 60 min. An outline of the steps: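 A DMSO stock (0.25 µmol/mL) was diluted 50 µL into 950 µL of 20 mM buffer: phosphate pH 7.4, boric acid-KCl-NaOH pH 9.4, or sodium acetate-KCl-HCl pH 5.0. Samples were held 1 h at 37 °C, and unchanged compound was measured by reversed-phase HPLC (CH3CN/H2O + 0.1% TFA).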

The subject of data set [3] is mGlu2. As to conditions: cited from earlier work.
The conditions of data set [4]: mice.
In data set [5] the target is mGlu2 (Rattus norvegicus, UniProt P31421). In words: in vitro autoradiography on rat brain sections. The data set is classed as binding.
mGlu2 (Rattus norvegicus, UniProt P31421), sequence (P31421 19-872): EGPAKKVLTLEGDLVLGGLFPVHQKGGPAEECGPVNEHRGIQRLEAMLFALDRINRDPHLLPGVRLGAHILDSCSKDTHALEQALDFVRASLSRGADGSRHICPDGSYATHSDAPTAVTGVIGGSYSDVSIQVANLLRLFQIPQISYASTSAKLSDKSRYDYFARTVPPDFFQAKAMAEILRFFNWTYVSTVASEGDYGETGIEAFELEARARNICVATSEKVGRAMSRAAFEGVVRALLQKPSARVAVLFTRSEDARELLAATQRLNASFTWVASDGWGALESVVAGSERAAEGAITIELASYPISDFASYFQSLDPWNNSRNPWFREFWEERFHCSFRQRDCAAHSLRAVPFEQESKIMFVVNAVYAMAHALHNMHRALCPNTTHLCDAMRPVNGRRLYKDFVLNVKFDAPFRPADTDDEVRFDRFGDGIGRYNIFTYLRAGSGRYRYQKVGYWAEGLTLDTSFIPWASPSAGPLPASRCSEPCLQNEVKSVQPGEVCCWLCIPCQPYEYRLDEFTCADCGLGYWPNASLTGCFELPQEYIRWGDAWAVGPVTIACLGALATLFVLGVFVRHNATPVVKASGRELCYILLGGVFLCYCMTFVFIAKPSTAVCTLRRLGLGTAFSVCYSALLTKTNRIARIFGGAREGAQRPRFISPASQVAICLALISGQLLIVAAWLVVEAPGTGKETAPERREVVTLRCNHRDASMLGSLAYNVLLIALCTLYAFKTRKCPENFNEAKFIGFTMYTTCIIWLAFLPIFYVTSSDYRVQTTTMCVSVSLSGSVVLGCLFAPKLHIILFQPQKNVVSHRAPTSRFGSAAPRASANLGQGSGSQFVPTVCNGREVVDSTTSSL
For data set [6] the following is noted: rat.
The test system of a further data set is major CNS targets. In words: GPCRome assays. The data set is classed as cell-based. Conditions: NIH PDSP.
Data set [7] in a line: PET imaging in normal rat brain. Conditions: unlabeled QCA 1 mg/kg, self-blocking. The data set is classed as in vivo, Sprague-Dawley rats.
The next data set has as its system other mGlu receptors. Description: activity towards other mGlu receptors. Conditions: test concentration of 30 µM.
The conditions of data set [8]: cited from earlier work.

human mGlu2, sequence (Q14416 19-872): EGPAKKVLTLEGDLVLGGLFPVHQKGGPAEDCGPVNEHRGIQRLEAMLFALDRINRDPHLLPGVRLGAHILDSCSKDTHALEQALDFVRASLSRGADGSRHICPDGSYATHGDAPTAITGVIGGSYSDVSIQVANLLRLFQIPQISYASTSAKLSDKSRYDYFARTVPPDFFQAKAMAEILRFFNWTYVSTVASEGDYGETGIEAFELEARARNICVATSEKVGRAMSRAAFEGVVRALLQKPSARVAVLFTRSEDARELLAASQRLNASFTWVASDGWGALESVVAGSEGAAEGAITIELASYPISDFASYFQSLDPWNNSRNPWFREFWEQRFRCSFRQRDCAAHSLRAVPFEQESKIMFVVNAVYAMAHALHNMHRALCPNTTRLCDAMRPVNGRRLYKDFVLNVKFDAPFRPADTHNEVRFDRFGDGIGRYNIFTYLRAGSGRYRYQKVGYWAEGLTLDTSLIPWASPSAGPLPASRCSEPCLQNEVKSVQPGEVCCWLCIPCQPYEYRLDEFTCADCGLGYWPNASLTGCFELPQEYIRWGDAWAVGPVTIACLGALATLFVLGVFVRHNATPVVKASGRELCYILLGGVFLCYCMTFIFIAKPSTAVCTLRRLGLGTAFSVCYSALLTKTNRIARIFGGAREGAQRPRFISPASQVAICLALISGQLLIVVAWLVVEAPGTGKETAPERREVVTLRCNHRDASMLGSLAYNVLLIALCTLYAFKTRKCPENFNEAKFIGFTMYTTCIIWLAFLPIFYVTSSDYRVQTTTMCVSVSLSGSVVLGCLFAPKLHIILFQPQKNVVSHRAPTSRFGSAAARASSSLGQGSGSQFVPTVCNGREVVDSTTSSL

For `NC(=O)c1cc(-c2ccc(OCCF)cc2F)c2ccc(CN3C(=O)CCC3=O)cc2n1` [FEQCA, 7-((2,5-dioxopyrrolidin-1-yl)methyl)-4-(2-fluoro-4-(2-fluoroethoxy)phenyl)quinoline-2-carboxamide], the logP in “LogP, shake flask method” was determined as 1.75. Moreover, the “selectivity for mGlu2 over mGlu3” value at human mGlu3 was “excellent selectivity for mGlu2 over mGlu3”. For the same molecule, in data set [1], the amount remaining at 1 h, 2 µM came to 70.1%. This molecule also gave an IC50 against human mGlu2 of 130 ± 10 nM. Moreover, the “pH stability, percent remaining of the parent molecule” value (from here on “pH stability, percent remaining”) worked out at 98.5% in data set [2] (pH 5.0, 37 °C); 53.6% in data set [2] (pH 7.4, 37 °C); 59.0% in data set [2] (pH 9.4, 37 °C).

In the case of `[11CH3]Oc1c(F)ccc(F)c1C1CCN(c2ccn3c(CC4CC4)nnc3c2Cl)CC1` [compound 2], the “mGlu2 selectivity over the other mGlu receptors” value with mGlu2 [3] is “greater than 350 fold”.

Consider `[11CH3]Oc1ccc(-c2cc(C(N)=O)nc3cc(CN4C(=O)CCC4=O)ccc23)c(F)c1` [[^11C]QCA, 7-((2,5-dioxopyrrolidin-1-yl)methyl)-4-(2-fluoro-4-[^11C]methoxyphenyl) quinoline-2-carboxamide], for which the “uptake in heart, lungs, liver, pancreas, kidneys and small intestine” value in [4] (1 min post injection) is greater than 3 % ID/g. In addition, the “brain uptake, peak value” in data set [4] (at 1 min post injection) is 0.42 % ID/g. Besides, the “peak brain uptake in whole brain” value is recorded as “ca. 0.8 SUV” with PgP/Bcrp (PgP/Bcrp knockout mice) and “ca. 0.3 SUV” in the data set on PgP/Bcrp (wild-type mice). Moreover, the “increase of whole brain uptake in PgP/Bcrp knockout vs wild-type mice” value in the data set with PgP/Bcrp (calculated based on area under curve) is on record as 130%. In addition, on mGlu2 [5], the “in vitro specific binding to mGlu2” value is “moderate-to-high level of in vitro specific binding”. Moreover, the entries for the “unchanged [11C]QCA in brain homogenates” value in data set [6] (5 min post injection), in [6] (20 min post injection) and in data set [6] (60 min post injection) were 78%, 41% and 34%, respectively. In addition, the results for the “unchanged [11C]QCA in plasma” value in data set [6] (5 min post injection), in data set [6] (20 min post injection) and in [6] (60 min post injection) were 93%, 88% and 79%, respectively.

In “LogP, shake flask method”, `COc1ccc(-c2cc(C(N)=O)nc3cc(CN4C(=O)CCC4=O)ccc23)c(F)c1` [QCA, 7-((2,5-dioxopyrrolidin-1-yl)methyl)-4-(2-fluoro-4-methoxyphenyl)quinoline-2-carboxamide] had a logP of 1.27. Further, the “interaction with major CNS targets” value in the data set on major CNS targets is “no significant interaction”. Moreover, on human mGlu3 (mGlu3, 41 nM-30 µM QCA), the “effect on glutamate potency or glutamate maximal response (Schild analysis)” value is recorded as “no effect”. In addition, the “effect of pretreatment on [11C]QCA brain uptake” value in data set [7] is “failed to show significant reduction of brain uptake”. In addition, the “activity towards other mGlu receptors” value with other mGlu receptors is “inactive”. The fraction remaining at 1 h, 2 µM in data set [1] amounted to 64.4%. For the same molecule, the “pH stability, percent remaining” value is on record as 97.9% in data set [2] (pH 5.0, 37 °C); 50.9% in data set [2] (pH 7.4, 37 °C); 46.7% in [2] (pH 9.4, 37 °C).

As for `[11CH3]Oc1ccc(C2CCN(c3ccn(CC4CC4)c(=O)c3C#N)CC2)cc1` [[^11C]CMDC, 1-(cyclopropylmethyl)-4-(4-[^11C]methoxyphenyl)-piperidin-1-yl-2-oxo-1,2-dihydropyridine-3-carbonitrile], in data set [8], the peak brain uptake result is on record as “ca. 0.6 SUV”.

Turning to `NC(=O)c1cc(-c2ccc(OCCCF)cc2F)c2ccc(CN3C(=O)CCC3=O)cc2n1` [FPQCA, 7-((2,5-dioxopyrrolidin-1-yl)methyl)-4-(2-fluoro-4-(3-fluoropropoxy)phenyl)quinoline-2-carboxamide], the logP in the data set “LogP, shake flask method” stood at 1.99. Also, on human mGlu3, the “selectivity for mGlu2 over mGlu3” value is listed as “excellent selectivity for mGlu2 over mGlu3”. In data set [1], the amount remaining at 1 h, 2 µM came out at 64.6%. The molecule further returned an IC50 against human mGlu2 of 1080 ± 1300 nM. Moreover, the “pH stability, percent remaining” value in [2] (pH 5.0, 37 °C) is 91.5%; in [2] (pH 7.4, 37 °C) it was 72.5%; in data set [2] (pH 9.4, 37 °C), 76.3%.
